Data as given in ChEMBL document CHEMBL4513216, “Probing the Open Global Health Chemical Diversity Library for Multistage-Active Starting Points for Next-Generation Antimalarials” (ACS Infect Dis, 2020).

Assay: Toxicity liver stage against HepG2, at 10uM
Assay type: cell-based
Parameters: test concentration 10 uM, cell line HepG2-A16-CD81EGFP
Conditions: human, HepG2-A16-CD81EGFP cells; read-out: INHIBITION
Outline: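 Uninfected HepG2-A16-CD81EGFP cells, 3 × 10^3 per well, 1536-well, plated on prespotted compound at 10 μM final, parasite-free screening media added to match infected plates; puromycin 10 μM positive, DMSO 0.5% negative; run in parallel with 48 h PbLuc assay at 37 °C, 5% CO2; viability by CellTiter-Glo luminescence, normalized to controls.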

Row | Compound | cytotoxicity at 10 µM [%]
1 | CC(Cc1ccco1)NC(=O)Nc1ccc(S(C)(=O)=O)nc1 (centres undefined) | 3.95
2 | Cc1ccccc1C(=O)NC(C)CN1CCOC1=O (centres undefined) | 4.33
3 | Cc1ccc(S(=O)(=O)NC[C@H]2OC[C@@H](NCc3ccccn3)[C@@H]2O)cc1 | -52.5
4 | Nc1ncncc1-c1noc([C@@H]2CCCN2CCCc2ccccc2)n1 | 1.58
5 | COc1c[nH]c(C(=O)N2CCN(c3cccc(Cl)c3)CC2)cc1=O | -1
6 | O=c1cc2c(nn1CN1CCN(c3ccccc3)CC1)CCCC2 | -9.58
7 | COc1ccccc1C1SCC(=O)Nc2c1c(=O)[nH]n2C1CCOCC1 (centres undefined) | -5.43
8 | CCN1CCCC1CNC(=O)Cc1c(C)n[nH]c1-c1ccc(F)cc1 (centres undefined) | -3.02
9 | O=C(CSc1nc2c(cnn2CCO)c(=O)[nH]1)NC1CCCCC1 | -8.07
10 | O=C(Nc1nc2c(s1)CN(S(=O)(=O)C1CC1)CC2)c1ccccn1 | -5.46
11 | COCCNC(=O)c1ccnn1-c1ccc2ccccn12 | 8.28
12 | COc1cccc(-c2cnc3n2CCC32CCN(S(C)(=O)=O)CC2)c1 | -2.2
13 | O=C(C1CC(F)(F)C1)N1CC[C@H]2OCC[C@@]2(COCC2CC2)C1 | -3.09
14 | Cc1ccccc1C(=O)N1C[C@@H]2C[C@@H](C)O[C@@H]2C1 | 0.995
15 | Cc1cc(NC(=O)CC2(Cn3cnnn3)CCCCC2)nn1C | 10.4
16 | Cc1cc(C)cc(OCn2ccc(C(=O)O)n2)c1 | 6.06
17 | O=C(c1n[nH]cc1Cl)N1CCOCC1 | 9.02
18 | CCn1nc(C)c2nc(C)nc(NCCCn3cccn3)c21 | 2.38
19 | CC(CN(C)C)Nc1nc(O)cc(Cc2ccccc2F)n1 (centres undefined) | 13.2
20 | O[C@@H]1C[C@H]2CN(Cc3ccsc3)[C@@H](Cc3ccccc3)CN2C1 | -2.13
21 | CCC1c2ccc(C)n2CCN1C(=O)Cn1cnc2sc(C)cc2c1=O (centres undefined) | 6.09
22 | COc1cc(C2Nc3cc(Cl)ccc3C3=NCCN32)cc(OC)c1OC (centres undefined) | -24.8

Row | Compound | cytotoxicity at 10 µM [%]
23 | CCC(=O)N1CCC(c2nc(O)c3c(n2)CN(C2CCCCC2)CC3)C1 (centres undefined) | -15.7
24 | CCn1cc(CN2CCC(O)(Cn3ccc4ncccc43)CC2)cn1 | -16.3
25 | CC(=O)N1CCC(C(=O)c2cc(C)cnc2N)CC1 | -0.0531
26 | O=C(c1ccc(Cl)cc1)N1CC2(CCNC2)OCc2ccccc21 (centres undefined) | 9.9
27 | O=C(c1cc(Cl)c[nH]1)N(CCCO)Cc1cccnc1 | 7.48
28 | CCCn1ccnc1SCC(=O)NC(Cc1ccccc1)C(C)=O (centres undefined) | -9.58
29 | O=S(=O)(NCCCn1cccn1)c1ccc2c(c1)CCC2 | -4.59
30 | CN(Cc1ccco1)C(=O)CN1C(=O)c2cc(Cl)c(Cl)cc2C1=O | 1.11
31 | COCc1noc(Cn2c(C3CC3)nc3ccccc32)n1 | 13.2
32 | N#CC1(NC(=O)COC(=O)Cc2cc(Cl)c3c(c2)OCCO3)CCCC1 | 0.935
33 | COc1ccc(C(C)NCc2nnc(C)s2)cc1F (centres undefined) | -19.8
34 | COC(=O)C1CN(Cc2ccc(-c3ccncc3)cc2F)C[C@@H](C)O1 (some centres undefined) | 1.63
35 | CCc1nsc(N2CCCN(CC(=O)N(C)C3CC3)CC2)n1 | -9.43
36 | O=C(NCCNS(=O)(=O)c1cccc(Cl)c1)C1CCCO1 (centres undefined) | 11.5
37 | CCc1ccc(C(COC)NC(=O)c2ccc(C(N)=O)cc2)o1 (centres undefined) | -2.65
38 | Cc1cc(C(=O)NCC2(N(C)C)CCCC2)c(C)n1-c1cccnc1 | -8.41
39 | Cc1ncsc1C(=O)NC1CCN(c2ncccc2C#N)CC1 | 2.68
40 | CCc1ccc(C(C)NC(=O)CCc2nc(-c3nnc[nH]3)no2)cc1 (centres undefined) | -1.98
41 | CC(C)c1nccn1C1CCCN(C(=O)c2ccc(=O)n(C)n2)C1 (centres undefined) | 7.8
42 | COC(=O)N1CCN(Cc2ccccc2C(C)(C)C#N)CC1 | -3.53
43 | CN(Cc1nnc(C2CC2)n1C)C1CCN(CCS(C)(=O)=O)C1 (centres undefined) | 0.918
44 | CC(NC(=O)Cn1ccnc1)c1ccc(OCC2CC2)c(F)c1 (centres undefined) | 0.99

Row | Compound | cytotoxicity at 10 µM [%]
45 | Cc1cc(C(=O)N2CCCN(Cc3cnn(C(C)C)c3)CC2)no1 | 0.243
46 | FC(F)(F)Sc1ccc(NCc2nnc(C3CC3)o2)cc1 | 5.69
47 | COCCCn1ccc(NCc2cnc(C(C)(C)C)s2)n1 | 5.91
48 | Cc1cnn(-c2cccc(N3CCCCC3)n2)c1 | 0.247
49 | O=C(CCS(=O)(=O)C1CCCC1)NCCc1cccnc1 | 6.86
50 | CSc1ccc(NC(=O)Cc2cccc(O)c2)nc1 | -4.3
51 | CN(C(=O)c1ccco1)C1CCC(NC(=O)OC(C)(C)C)CC1 (centres undefined) | 8.12
52 | CN1CCN(c2ccccc2NC(=O)NCC[S+](C)[O-])CC1 (centres undefined) | -2.41
53 | Cc1cccc2c1NC(c1cnc(C3CCC3)s1)NC2=O (centres undefined) | 5.11
54 | COCCOCCCNC(=O)c1cc(Cl)cc2cccnc12 | 32.6
55 | Cc1cccc2c(CCNS(=O)(=O)C3CCOC3)c[nH]c12 (centres undefined) | 12.7
56 | Fc1cccc(CCN(c2ccc3nnnn3n2)C2CC2)c1 | 4.21
57 | CC(c1ccccc1F)N1CCN(C(=O)Cc2ccncc2)CC1 (centres undefined) | -2.94
58 | Cc1cc(CN2CCCC(C)(CO)C2)ccc1F (centres undefined) | -20.4
59 | COc1cc(N2CC[C@@H]3OCCN(C)[C@H]3CC2)ncn1 | -96.6
60 | O=C(c1ccoc1)N1CCO[C@@H]2CNC[C@@H]21 | -99.9
61 | O=C(c1ccno1)N1CC[C@@H]2CN(C3CCOCC3)CCO[C@@H]2C1 | -102
62 | O=C(Cc1ccsc1)N1C[C@@H]2COC[C@]2(COc2cccnc2)C1 | -99.3
63 | CC(C)N(C)Cc1cnc2n1CCN(C(=O)c1cccs1)C2 | -74.2
64 | O=C(NCc1ccccc1)N1CCn2c(Cn3cccn3)cnc2C1 | -71
65 | CN(C)C(=O)N1CCC2(CC1)C(c1cnn(C)c1)CC(=O)N2C (centres undefined) | -78.2
66 | Cc1occc1C(=O)N1CCn2c(COCC3CC3)cnc2C1C (centres undefined) | 7.02

Row | Compound | cytotoxicity at 10 µM [%]
67 | CC1c2ncc(COCC3CC3)n2CCN1C(=O)c1ccnn1C (centres undefined) | 4.68
68 | Cn1cc(-c2nnn3c2COC(CNCc2ccncc2)C3)cn1 (centres undefined) | 0.887
69 | Cc1nc(CN(C)CC2CCCN(CCc3ccc(Cl)cc3)C2)n(C)n1 (centres undefined) | 4.44
70 | C1CCC(c2nc3c(c(N4CCN5CCCC5C4)n2)CCNCC3)C1 (centres undefined) | -1.1
71 | CN(C)C(=O)c1ccc(C2CCCN2C(=O)c2ccccc2N(C)C)s1 (centres undefined) | 18.5
72 | Cc1cccc(C(=O)N2CCCCC2c2nc3cc(F)ccc3[nH]2)n1 (centres undefined) | -1.99
73 | CCc1cnc(NCc2nc(COC)no2)nc1 | 7.36
74 | COc1ccccc1OC1CN(c2ccncc2)C1 | -2.76
75 | Cc1nccc(N[C@H]2CN(CCS(C)(=O)=O)C[C@@H]2C2CC2)n1 | 0.34
76 | Cc1noc(C)c1-c1n[nH]c2c1CN(S(=O)(=O)c1ccsc1)CC2 | 5.6
77 | O=C(Cc1ccc2c(c1)OCO2)N1CCN(c2ccccc2Cl)C(=O)C1 | -0.874
78 | Cc1nc2c(c(N3CCC(CN4CCCC4=O)CC3)n1)CCNCC2 | 8.64
79 | CC(C)[C@@H]1CN(C(=O)C2(c3ccccc3)CCN(C)CC2)C[C@H]1N(C)C | -32
80 | O=C1NCC(CN2CCc3onc(-c4ccc(C(F)(F)F)cc4)c3C2)O1 (centres undefined) | 2.02
81 | Cc1ccc(C2(CN3CCN(c4ncccn4)CC3)CCNCC2)nc1 | -10.1
82 | CCOCC(C)(C)NC(=O)Nc1cc(F)ccc1OC | -3.12
83 | CCn1c(N)nc2cc(C(=O)NCCc3ccccc3F)cnc21 | -1.83
84 | CCN1CCN(C(=O)CCC2CCN(C(C)CCC(=O)OC)CC2)CC1 (centres undefined) | 0.9
85 | COCc1nnc(C(=O)N2CCC(N3CCCCC3)CC2)o1 | 10.2
86 | O[C@@H]1CN(c2nc3ccccc3o2)CC[C@H]1c1ccc2c(c1)OCO2 | 5.36
87 | CC(=O)N[C@@H]1CN(Cc2nc3ccccc3[nH]2)C[C@H]1c1ccc(C)o1 | 2.75
88 | CN(C)CC1(O)CCN(C(=O)Cc2ccc(Cl)c(Cl)c2)C1 (centres undefined) | -4

Row | Compound | cytotoxicity at 10 µM [%]
89 | Cc1cc(C(=O)N2CCC(n3cc(CO)nn3)CC2)ccc1F | -4.73
90 | Cc1cnn(CC2CCCCN2C(=O)c2ccc3[nH]c(=O)[nH]c3c2)c1 (centres undefined) | 5.8
91 | O=C(NCc1cc[nH]n1)N1CCN(c2ccccc2Cl)CC1 | -2.82
92 | COc1ccc(C(=O)N(Cc2cnn(C)c2)C(C)C)cc1Br | -9.02
93 | CC(C)N1CCC(CNCc2c[nH]nc2C(C)(C)C)C1 (centres undefined) | -2.16
94 | O=C(c1cnc(C2CC2)s1)N1CCCC(n2cccn2)C1 (centres undefined) | -13.9
95 | CCc1nc(CNC(C)Cn2cccn2)cs1 (centres undefined) | -4.67
96 | CC(C)C(=O)N1CCC2(CC1)NC(=O)c1ccccc12 | -0.787
97 | CC(C)N(C(=O)Cn1c(-c2ccco2)cc2cccnc21)C(C)C | -4.32
98 | Cc1ccc(OCCCSC2=NCCN2)cc1 | -9.66
99 | CC(C)CNC(=O)N1CCC2(CC1)OC(C(N)=O)Cn1ccnc12 (centres undefined) | -103
100 | CCCC(N)CNS(=O)(=O)Cc1cccc(C#N)c1 (centres undefined) | 6.13
101 | COc1ccc([C@@H]2CN(Cc3ccncc3)C[C@H]2c2cc[nH]n2)cc1 | -4.96
102 | Cc1ccc(CN2CCOC3(CCN(C(=O)C4CCOC4)CC3)C2)cc1 (centres undefined) | 0.933
103 | CN(C)C(=O)NC1COC2(CCN(Cc3ccc(Cl)c(F)c3)CC2)C1 (centres undefined) | -76.4
104 | COCCNC(=O)[C@@]12CCO[C@@H]1CCN(Cc1c(C)noc1C)C2 | -2.45
105 | Cc1ccc(C(=O)N2CCn3c(COCC4CC4)cnc3C2C)nc1 (centres undefined) | 3.58
106 | CN(C)C(=O)[C@@H]1CC[C@@H]2[C@@H](CCN2Cc2ccccn2)O1 | -3.55
107 | CN(Cc1cccs1)C1CCC[C@@H]2CN(C(N)=O)C[C@H]12 (some centres undefined) | 18.6
108 | CSc1ccc(C(=O)N2C[C@@H]3CC[C@H]2CN(Cc2ccccc2)C3)cc1 | -5.49
109 | C=c1nc(NC)sc1=C1NC(c2c(C)ncc3c2CCNC3)=NO1 | 1.67
